≈ marks a conversion by molar mass, not a printed value.
Tests used:
[1] = biological target: T1, Sodium channel alpha subunits; brain (Types I, II, III) (Homo sapiens, UniProt P35498+Q99250+Q9NY46); experiment: Inhibitory concentration against synaptosome using [3H]PbTx-3
[2] = biological target: T1, Sodium channel alpha subunits; brain (Types I, II, III); experiment: Inhibitory concentration against synaptosomes using [3H]PbTx-3; format: subcellular
[3] = biological target: T1, Sodium channel alpha subunits; brain (Types I, II, III)
[4] = biological target: Peptidyl-prolyl cis-trans isomerase FKBP1A (Homo sapiens, UniProt P62942); experiment: Inhibitory concentration against binding to FKBP12
MCF7 [5] = experiment: Inhibitory concentration against MCF-7 human breast carcinoma cell line; Inactive upto 1 uM; format: functional, cell-based
PC-3 [6] = experiment: Inhibitory concentration against PC-3 human prostate carcinoma cell line; Inactive upto 1 uM; format: functional, cell-based
1A9/ptx-10 [7] = experiment: Inhibitory concentration against 1A9/PTX10 cell line; Inactive upto 1 uM; format: functional, cell-based, Homo sapiens
A2780 [8] = experiment: Inhibitory concentration against A2780/AD10 cell line; Inactive upto 1 uM; format: functional, cell-based, Homo sapiens
A549 [9] = experiment: Inhibitory concentration against A549 human lung carcinoma cell line; Inactive upto 1 uM; format: functional, cell-based
1A9 [10] = experiment: Inhibitory concentration against 1A9 human ovarian carcinoma cell line; Inactive upto 1 uM; format: functional, cell-based
Bile acid receptor [11] = biological target: T2, Bile acid receptor (Homo sapiens, UniProt Q96RI1); experiment: Effective concentration against farnesoid X receptor (FXR); range is 5-10 uM
Bile acid receptor [12] = biological target: T2, Bile acid receptor; experiment: Effective concentration towards farnesoid X receptor (FXR); Range is 5-10 uM
[13] = biological target: T3, Integrin alpha-IIb/beta-3 (Homo sapiens, UniProt P05106+P08514); experiment: Inhibitory concentration against integrin alpha-2b beta3; format: protein-complex assay
[14] = biological target: T3, Integrin alpha-IIb/beta-3; experiment: Inhibitory concentration against alpha IIb beta-3 receptor; format: protein-complex assay
P388 [15] = experiment: Cytotoxicity against P-388 cancer cell line; format: functional, Homo sapiens; conditions: Mus musculus, read-out: ED50 (the source's name)
P388 [16] = experiment: Cytotoxicity against leukemia P-388 tumor cells; format: functional; conditions: Mus musculus, read-out: ED50 (the source's name)
OVCAR-3 [17] = experiment: Cytotoxicity by measuring inhibitory concentration against ovcar-3 tumor cell line; format: functional, cell-based, Homo sapiens; conditions: Homo sapiens, OVCAR-3
OVCAR-3 [18] = experiment: Cytotoxicity by measuring inhibitory concentration against ovcar-3 tumor cell line; 10e-10; format: functional, cell-based; conditions: Homo sapiens
PC-3 [19] = experiment: Inhibitory concentration against PC-3 human prostate carcinoma cell line; Range is 10-15 nM; format: functional, cell-based
MCF7 [20] = experiment: Inhibitory concentration against MCF-7 human breast carcinoma cell line; Range is 10-15 nM; format: functional, cell-based
A2780 [21] = experiment: Inhibitory concentration against A2780/AD10 cell line; Range is 10-15 nM; format: functional, cell-based; conditions: Homo sapiens
1A9/ptx-10 [22] = experiment: Inhibitory concentration against 1A9/PTX10 cell line; Range is 10-15 nM; format: functional, cell-based; conditions: Homo sapiens
A549 [23] = experiment: Inhibitory concentration against A549 human lung carcinoma cell line; Range is 10-15 nM; format: functional, cell-based
1A9 [24] = experiment: Inhibitory concentration against 1A9 human ovarian carcinoma cell line; Range is 10-15 nM; format: functional, cell-based
[25] = biological target: T4, Peroxisome proliferator-activated receptor delta (Homo sapiens, UniProt Q03181); experiment: Effective concentration towards PPAR delta
[26] = biological target: T4, Peroxisome proliferator-activated receptor delta; experiment: Effective concentration against PPAR delta receptor
OVCAR-3 [27] = experiment: Cytotoxicity by measuring inhibitory concentration against ovcar-3 tumor cell line; Inactive; format: functional, cell-based, Homo sapiens
[28] = Inhibitory concentration against LN229 cell proliferation; format: functional, cell-based; conditions: Homo sapiens, LN-229
Gallus gallus = experiment: In vivo inhibition of angiogenesis in the chick chorioallantoic membrane (CAM) assay; format: functional
[29] = biological target: Polyunsaturated fatty acid 5-lipoxygenase (Homo sapiens, UniProt P09917); experiment: Effective concentration required to inhibit 5-lipoxygenase by 50%
[30] = biological target: Tubulin beta-4B chain (Homo sapiens) (UniProt P68371); experiment: (§1) Tubulin polymerization at a concentration of 100 uM incubated for 90 minutes; format: functional
Method in brief: (§2)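 Tubulin polymerization was read as percent polymerization, with test drug at 100 µM and a 90 min incubation.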

[31] = biological target: Tubulin beta-4B chain (Homo sapiens) (UniProt P68371); experiment: as §1; method in brief: as §2
1A9 [32] = experiment: Inhibitory concentration against human ovarian 1A9 tumor cells; format: functional, cell-based
MOLT-4 [33] = experiment: Inhibitory concentration against MOLT-4 human T-cells; format: functional, cell-based
MOLT-4 [34] = experiment: Inhibitory concentration against MOLT-4 human T-cells; 10e-11; format: functional, cell-based
A549 [35] = experiment: Inhibitory concentration against A549 human lung carcinoma cell line; Range is 2-5 nM; format: functional, cell-based
1A9/ptx-10 [36] = experiment: Inhibitory concentration against 1A9/PTX10 cell line; Range is 2-5 nM; format: functional, cell-based; conditions: Homo sapiens
A2780 [37] = experiment: Inhibitory concentration against A2780/AD10 cell line; Range is 2-5 nM; format: functional, cell-based; conditions: Homo sapiens
1A9 [38] = experiment: Inhibitory concentration against 1A9 human ovarian carcinoma cell line; Range is 2-5 nM; format: functional, cell-based
MCF7 [39] = experiment: Inhibitory concentration against MCF-7 human breast carcinoma cell line; Range is 2-5 nM; format: functional, cell-based
PC-3 [40] = experiment: Inhibitory concentration against PC-3 human prostate carcinoma cell line; Range is 2-5 nM; format: functional, cell-based

T1 sequence (Q99250 whole entry, looked up, other chains not shown): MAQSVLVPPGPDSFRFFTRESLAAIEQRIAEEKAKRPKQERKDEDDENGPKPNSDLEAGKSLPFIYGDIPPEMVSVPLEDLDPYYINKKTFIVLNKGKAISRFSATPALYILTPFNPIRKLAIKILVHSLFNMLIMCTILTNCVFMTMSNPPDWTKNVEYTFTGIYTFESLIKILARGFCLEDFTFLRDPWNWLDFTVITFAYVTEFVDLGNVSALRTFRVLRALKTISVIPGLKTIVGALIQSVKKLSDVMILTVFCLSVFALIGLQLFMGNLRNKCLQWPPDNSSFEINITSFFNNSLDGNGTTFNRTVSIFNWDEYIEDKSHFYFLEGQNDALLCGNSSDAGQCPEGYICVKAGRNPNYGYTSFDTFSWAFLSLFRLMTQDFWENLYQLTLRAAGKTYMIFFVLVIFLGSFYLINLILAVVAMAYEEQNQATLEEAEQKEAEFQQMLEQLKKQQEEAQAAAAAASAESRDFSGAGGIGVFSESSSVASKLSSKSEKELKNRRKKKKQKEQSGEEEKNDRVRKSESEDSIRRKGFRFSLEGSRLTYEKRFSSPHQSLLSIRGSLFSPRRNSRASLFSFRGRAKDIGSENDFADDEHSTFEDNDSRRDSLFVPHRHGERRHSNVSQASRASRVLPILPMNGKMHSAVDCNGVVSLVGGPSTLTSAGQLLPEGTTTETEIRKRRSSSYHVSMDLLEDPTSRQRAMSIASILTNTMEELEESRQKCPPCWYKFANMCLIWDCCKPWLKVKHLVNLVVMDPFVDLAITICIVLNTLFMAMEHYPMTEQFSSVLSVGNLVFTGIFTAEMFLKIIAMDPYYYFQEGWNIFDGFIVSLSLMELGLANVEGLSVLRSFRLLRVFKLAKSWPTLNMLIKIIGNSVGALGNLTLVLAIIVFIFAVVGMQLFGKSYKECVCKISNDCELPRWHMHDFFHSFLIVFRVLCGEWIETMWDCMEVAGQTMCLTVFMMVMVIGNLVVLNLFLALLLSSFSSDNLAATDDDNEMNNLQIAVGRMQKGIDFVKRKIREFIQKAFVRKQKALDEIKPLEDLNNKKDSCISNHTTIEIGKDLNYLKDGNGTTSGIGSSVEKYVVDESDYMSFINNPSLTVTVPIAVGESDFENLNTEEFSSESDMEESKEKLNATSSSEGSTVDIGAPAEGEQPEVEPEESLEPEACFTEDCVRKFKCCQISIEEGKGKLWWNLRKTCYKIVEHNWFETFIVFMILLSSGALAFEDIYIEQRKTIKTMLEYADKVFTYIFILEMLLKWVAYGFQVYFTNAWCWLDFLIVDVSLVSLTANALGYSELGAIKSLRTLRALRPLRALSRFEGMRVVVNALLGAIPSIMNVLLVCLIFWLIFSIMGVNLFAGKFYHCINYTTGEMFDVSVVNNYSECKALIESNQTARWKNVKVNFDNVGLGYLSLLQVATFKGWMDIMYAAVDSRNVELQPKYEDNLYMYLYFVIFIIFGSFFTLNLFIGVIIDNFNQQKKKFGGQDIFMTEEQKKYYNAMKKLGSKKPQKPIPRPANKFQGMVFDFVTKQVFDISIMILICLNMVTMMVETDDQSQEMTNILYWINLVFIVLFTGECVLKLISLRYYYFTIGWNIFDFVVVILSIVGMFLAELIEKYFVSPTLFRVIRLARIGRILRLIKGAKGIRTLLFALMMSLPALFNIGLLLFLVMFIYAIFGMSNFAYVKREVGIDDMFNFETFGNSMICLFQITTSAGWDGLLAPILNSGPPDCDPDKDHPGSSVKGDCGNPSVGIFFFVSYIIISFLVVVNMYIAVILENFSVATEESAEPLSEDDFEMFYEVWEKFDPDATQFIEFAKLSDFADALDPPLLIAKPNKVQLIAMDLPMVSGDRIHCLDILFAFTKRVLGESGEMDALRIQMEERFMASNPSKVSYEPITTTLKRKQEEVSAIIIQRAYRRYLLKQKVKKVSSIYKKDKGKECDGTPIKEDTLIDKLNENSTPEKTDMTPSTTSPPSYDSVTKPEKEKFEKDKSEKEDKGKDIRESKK
T1 sequence (Q9NY46 whole entry, looked up, other chains not shown): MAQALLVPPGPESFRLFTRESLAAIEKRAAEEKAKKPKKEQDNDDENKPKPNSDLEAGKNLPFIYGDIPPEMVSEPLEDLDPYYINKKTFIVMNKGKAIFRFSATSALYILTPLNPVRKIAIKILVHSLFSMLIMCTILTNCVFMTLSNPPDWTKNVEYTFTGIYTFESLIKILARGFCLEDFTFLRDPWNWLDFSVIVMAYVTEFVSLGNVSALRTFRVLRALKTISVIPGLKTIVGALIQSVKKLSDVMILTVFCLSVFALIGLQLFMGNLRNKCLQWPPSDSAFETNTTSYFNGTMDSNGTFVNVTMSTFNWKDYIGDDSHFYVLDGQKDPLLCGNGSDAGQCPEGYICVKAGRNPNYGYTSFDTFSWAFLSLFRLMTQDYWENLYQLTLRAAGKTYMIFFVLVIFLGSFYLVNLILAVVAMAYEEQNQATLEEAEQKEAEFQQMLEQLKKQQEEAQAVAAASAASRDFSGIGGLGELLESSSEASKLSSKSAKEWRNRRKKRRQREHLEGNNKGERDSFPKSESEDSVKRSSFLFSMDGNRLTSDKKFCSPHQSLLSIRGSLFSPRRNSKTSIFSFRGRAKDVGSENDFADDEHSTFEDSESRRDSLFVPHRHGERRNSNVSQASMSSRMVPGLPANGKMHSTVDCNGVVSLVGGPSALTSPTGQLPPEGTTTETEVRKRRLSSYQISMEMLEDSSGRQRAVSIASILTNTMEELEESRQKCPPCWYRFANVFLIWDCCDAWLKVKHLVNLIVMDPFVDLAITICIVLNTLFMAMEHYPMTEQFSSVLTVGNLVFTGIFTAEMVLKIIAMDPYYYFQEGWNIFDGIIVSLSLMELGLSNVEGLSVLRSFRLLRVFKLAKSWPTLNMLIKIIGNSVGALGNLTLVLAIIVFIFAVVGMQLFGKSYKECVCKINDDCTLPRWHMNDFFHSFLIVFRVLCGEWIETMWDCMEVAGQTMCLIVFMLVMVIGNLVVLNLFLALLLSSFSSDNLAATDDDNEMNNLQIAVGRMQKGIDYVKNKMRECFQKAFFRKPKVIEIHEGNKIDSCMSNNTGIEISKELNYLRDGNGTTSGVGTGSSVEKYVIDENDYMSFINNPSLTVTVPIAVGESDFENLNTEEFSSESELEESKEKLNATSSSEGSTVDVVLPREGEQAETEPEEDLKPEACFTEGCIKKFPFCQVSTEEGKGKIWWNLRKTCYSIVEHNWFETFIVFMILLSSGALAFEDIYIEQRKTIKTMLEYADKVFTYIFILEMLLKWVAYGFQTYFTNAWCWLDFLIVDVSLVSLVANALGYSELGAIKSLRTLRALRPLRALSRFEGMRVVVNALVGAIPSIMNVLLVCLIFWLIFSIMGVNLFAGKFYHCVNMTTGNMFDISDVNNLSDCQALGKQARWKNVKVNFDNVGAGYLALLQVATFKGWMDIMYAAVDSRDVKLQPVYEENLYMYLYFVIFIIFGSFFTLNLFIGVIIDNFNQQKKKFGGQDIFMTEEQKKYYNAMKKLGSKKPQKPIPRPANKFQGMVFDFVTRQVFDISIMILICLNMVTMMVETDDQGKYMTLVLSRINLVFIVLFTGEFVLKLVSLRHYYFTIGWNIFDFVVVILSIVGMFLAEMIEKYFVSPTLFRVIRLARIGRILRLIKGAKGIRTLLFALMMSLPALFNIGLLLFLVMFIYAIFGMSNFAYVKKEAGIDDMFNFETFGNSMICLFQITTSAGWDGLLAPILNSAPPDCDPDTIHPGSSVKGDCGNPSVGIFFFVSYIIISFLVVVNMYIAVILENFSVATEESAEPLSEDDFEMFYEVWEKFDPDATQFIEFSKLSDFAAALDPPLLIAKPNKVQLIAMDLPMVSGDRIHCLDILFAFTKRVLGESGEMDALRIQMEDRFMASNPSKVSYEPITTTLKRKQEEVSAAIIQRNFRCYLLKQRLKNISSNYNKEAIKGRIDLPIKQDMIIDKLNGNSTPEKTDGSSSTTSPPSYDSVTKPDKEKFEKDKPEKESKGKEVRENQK
T2 sequence (Q96RI1 whole entry): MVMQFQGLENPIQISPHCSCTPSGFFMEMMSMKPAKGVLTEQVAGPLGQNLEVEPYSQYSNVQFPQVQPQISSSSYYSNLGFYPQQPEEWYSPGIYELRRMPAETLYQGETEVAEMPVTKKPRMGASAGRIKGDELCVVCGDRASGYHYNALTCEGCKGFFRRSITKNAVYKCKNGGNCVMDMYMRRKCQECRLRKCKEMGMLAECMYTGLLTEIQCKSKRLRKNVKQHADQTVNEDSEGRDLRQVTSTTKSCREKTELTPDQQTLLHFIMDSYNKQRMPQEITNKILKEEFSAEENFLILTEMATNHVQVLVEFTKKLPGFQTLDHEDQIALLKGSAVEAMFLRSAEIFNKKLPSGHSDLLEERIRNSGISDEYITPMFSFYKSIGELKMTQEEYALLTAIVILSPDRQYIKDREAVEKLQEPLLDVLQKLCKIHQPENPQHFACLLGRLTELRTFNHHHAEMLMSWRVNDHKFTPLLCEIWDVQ
T4 sequence (Q03181 whole entry): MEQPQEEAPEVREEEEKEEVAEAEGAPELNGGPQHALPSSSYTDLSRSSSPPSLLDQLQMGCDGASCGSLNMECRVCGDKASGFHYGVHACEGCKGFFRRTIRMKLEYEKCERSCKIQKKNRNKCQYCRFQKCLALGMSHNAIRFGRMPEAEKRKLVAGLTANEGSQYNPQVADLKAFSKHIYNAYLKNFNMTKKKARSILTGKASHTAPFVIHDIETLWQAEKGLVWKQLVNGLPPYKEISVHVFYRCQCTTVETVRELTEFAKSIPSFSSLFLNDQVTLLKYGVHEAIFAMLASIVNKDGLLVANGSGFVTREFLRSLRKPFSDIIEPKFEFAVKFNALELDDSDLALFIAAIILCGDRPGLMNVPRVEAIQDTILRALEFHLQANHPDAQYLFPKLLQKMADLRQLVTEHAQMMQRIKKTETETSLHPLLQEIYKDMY
Sequence of Peptidyl-prolyl cis-trans isomerase FKBP1A (P62942 whole entry): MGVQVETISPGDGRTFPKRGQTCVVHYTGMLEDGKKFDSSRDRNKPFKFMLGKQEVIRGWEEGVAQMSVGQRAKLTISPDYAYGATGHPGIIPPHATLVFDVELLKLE

`C=C(C=O)C[C@@H]1C[C@H](O)[C@]2(C)O[C@@H]3C[C@@H]4O[C@@H]5C[C@]6(C)O[C@]7(C)C(C)=CC(=O)O[C@H]7C[C@H]6O[C@@]5(C)C/C=C\[C@H]4O[C@H]3C[C@H]2O1` [TRUNCATED BREVETOXIN B] showed an IC50 [1] of over 10000 nM, an IC50 [2] of over 10000 nM and a Binding [3] of 18 nM.
Work on `CO[C@H]1C[C@@H]2CC[C@@H](C)[C@@](O)(O2)C(=O)C(=O)N2CCCC[C@H]2C(=O)N[C@H](CCc2ccccc2)C(=O)NCC(=O)N(C)CC(=O)O[C@H]1C` yielded an IC50 [4] of 9.6 nM.
With `CC(C)[C@@H]1NC(=O)[C@@H](NC(=O)OCc2ccccc2)Cc2ccc3c(c2)[C@]2(C4=C(C=O)N=C1O4)c1cccc(Br)c1N[C@@H]2O3` the IC50 (MCF7 [5]) was “Inactive”, the IC50 (PC-3 [6]) was “Inactive” and the IC50 (1A9/ptx-10 [7]) was “Inactive”. The IC50 (A2780 [8]) was “Inactive”, the IC50 (A549 [9]) was “Inactive” and the IC50 (1A9 [10]) was “Inactive”.
With `CC(C)[C@H](O)C(=O)N[C@H]1Cc2ccc(O)c(c2)[C@]2(C(=O)Nc3ccccc32)C2=C(CO)N=C(O2)[C@H](C(C)C)NC1=O` the IC50 (MCF7 [5]) was “Inactive”, the IC50 (PC-3 [6]) was “Inactive” and the IC50 (1A9/ptx-10 [7]) was “Inactive”. For the same compound, the IC50 (A2780 [8]) was “Inactive”, the IC50 (A549 [9]) was “Inactive” and the IC50 (1A9 [10]) was “Inactive”.
Work on `COc1c(CN(C(=O)C2CC2)c2ccccc2)ccc2c1OC(C)(C)C=C2` yielded an EC50 (Bile acid receptor [11]) of 10000 nM and an EC50 (Bile acid receptor [12]) of 10000 nM.
`N=C(N)N1CCN(c2ccc(C(=O)NC[C@H](NS(=O)(=O)c3c(O)ccc4ccccc34)C(=O)O)cc2[N+](=O)[O-])CC1` gave an IC50 [13] of 14 nM and an IC50 [14] of 14 nM.
Work on `CC(C)=CC[C@@H]1C(=O)C2=C(OC(C)(C)C=C2)C(=O)[C@@]12OC(=O)C1=C[C@]3(O)C[C@H]4C(C)(C)OC(CC=C(C)C)(C3=O)[C@]14O2` [LATERIFLORONE] yielded an EC50 (P388 [15]) of 5.4 µg/mL (≈ 9.33 µM) and an EC50 (P388 [16]) of 5.4 µg/mL (≈ 9.33 µM).
`CC(=O)OC1C(=O)[C@@]2(C)[C@H]([C@H](OC(=O)c3ccsc3)[C@]3(O)C[C@H](OC(=O)[C@H](O)[C@@H](NC(=O)c4ccccc4)c4ccccc4)C(C)=C1C3(C)C)[C@]1(OC(C)=O)CO[C@@H]1C[C@@H]2O` (stereo not given in full) showed an IC50 (OVCAR-3 [17]) of 0.671 nM and an IC50 (OVCAR-3 [18]) of 0.67 nM.
`CC(C)[C@@H]1NC(=O)[C@@H](NC(=O)[C@H](O)C(C)C)Cc2ccc3c(c2)[C@]24C5=C(N=C1O5)c1nc(Cl)c(o1)-c1c(Cl)[nH]c5cccc(c15)-c1cccc2c1N[C@@H]4O3` gave an IC50 (PC-3 [19]) of 15 nM, an IC50 (MCF7 [20]) of 15 nM and an IC50 (A2780 [21]) of 15 nM. The IC50 (1A9/ptx-10 [22]) was 15 nM, the IC50 (A549 [23]) was 15 nM and the IC50 (1A9 [24]) was 15 nM.
Compound `CC(C)N(Cc1cccc2c1OC(C)(C)C=C2)C(=O)c1ccc(-c2ccccc2)cc1` has an EC50 [25] of 1000 nM and an EC50 [26] of 1 nM.
For `CC(=O)O[C@@H]1C2=C(C)[C@H](OC(=O)[C@H](O)[C@@H](NC(=O)c3ccccc3)c3ccccc3)C[C@@](O)([C@@H](OC(=O)c3ccccc3)c3ccccc3[C@H]1OC(C)=O)C2(C)C`, the IC50 (OVCAR-3 [27]) was “Not Active”.
`COc1c(C(C)n2cnc3ncccc32)ccc2c1C=CC(C)(C)O2` (stereo not given) gave an IC50 [28] of 26000 nM.
Compound `N=C(N)NCCOc1ccc(C(=O)NC[C@H](NS(=O)(=O)c2ccccc2)C(=O)O)cc1[N+](=O)[O-]` has a Dose (Gallus gallus) of 30 ug/embryo.
In the case of `O=C(O)CCC[C@H](O)\C=C/C=C/C=C/[C@H](O)C/C=C\CCCCC(F)(F)F`, the EC50 [29] is reported as 3 nM.
`CO[C@]12C=C[C@](C)(O1)[C@@H](OC(=O)/C=C/c1cn(C)cn1)C[C@H]1C(C)=CC[C@H](C(C)C)[C@H]1/C=C\2COC1OCC(O)C(O)C1OC(C)=O` (stereo not given in full) showed a TP [30] of 54%, a TP [31] of 54% and an IC50 (1A9 [32]) of 40 nM.
Work on `COC(=O)N/C(C)=C1/C(=C/COC(=O)c2ccc([N+](=O)[O-])cc2)[C@@](O)(CC=O)C#C/C=C\C#C[C@@H]1O` yielded an IC50 (MOLT-4 [33]) of 0.044 nM and an IC50 (MOLT-4 [34]) of 0.044 nM.
In the case of `C=C(C=O)C[C@@H]1C[C@H](O)[C@]2(C)O[C@@H]3C[C@@H]4O[C@@H]5C[C@]6(C)O[C@]7(C)CC[C@@H]8O[C@@H]9C[C@]%10(C)O[C@@H]%11C(C)=CC(=O)O[C@H]%11C[C@H]%10O[C@H]9C[C@@H](C)[C@H]8O[C@H]7C[C@H]6O[C@@]5(C)C/C=C\[C@H]4O[C@H]3C[C@H]2O1` [BREVETOXIN B], the IC50 [1] is reported as 15.02 nM, the IC50 [2] is reported as 15.02 nM and the Binding [3] is reported as 18 nM.
In the case of `[H][C@]12Nc3c4cccc3[C@]13C1=C(N=C(O1)[C@H](C(C)C)NC(=O)[C@@H](NC(=O)[C@@H](O)C(C)C)Cc1ccc(c3c1)O2)c1nc(Cl)c(o1)-c1c(Cl)[nH]c2cccc-4c12` [DIAZONAMIDE A], the IC50 (A549 [35]) is reported as 5 nM, the IC50 (1A9/ptx-10 [36]) is reported as 5 nM and the IC50 (A2780 [37]) is reported as 5 nM. For the same compound, the IC50 (1A9 [38]) was 5 nM, the IC50 (MCF7 [39]) was 5 nM and the IC50 (PC-3 [40]) was 5 nM.

Reference: ChEMBL document CHEMBL1143652, “Joys of molecules. 2. Endeavors in chemical biology and medicinal chemistry” (J Med Chem, 2005)
